Laboratory results as given in ChEMBL document CHEMBL1123648, “Synthesis, chemical reactivity, and antileukemic activity of 5-substituted 6,7-bis(hydroxymethyl)pyrrolo[1,2-c]thiazole biscarbamates and the corresponding sulfoxides and sulfones” (1987).

What was measured:
[1] = Antileukemic activity against Murine P388 lymphocytic leukemia and toxicity day survivors expressed as number of animals that survived to day five/ number of test animals under control group B at a dose of 25 mg/kg; 6 survived out of 6; assay type: functional, Mus musculus
[2] = Toxicity day survivors expressed as number of animals that survived to day five/ number of test animals under control group A at a dose of 12.5 mg/kg; 6 survived out of 6; assay type: functional, Mus musculus
[3] = Antileukemic activity against Murine P388 lymphocytic leukemia, body weight difference of the test animals compared to control group A animals at a dose of 100 mg/kg; assay type: functional, Mus musculus; parameters: unit not given here
How it was run: (§1)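 CD2F1 mice implanted intraperitoneally with ascitic fluid carrying ca. 1×10^6 P388 cells, under the NCI protocol. Dosing was intraperitoneal, starting 24 h after inoculation, then every 24 h for five doses in total. The body weight difference of treated mice is taken against untreated controls. Toxicity day survivors are the mice alive at day five out of those tested.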

P388 [4] = experiment: Log cell population relative to cell population at the beginning of treatment compared to control group C at a dose of 6.25 mg/kg; assay type: functional, Mus musculus
[5] = Percent increase in life span of test animals compared to untreated tumor-bearing control group A animals at a dose of 50 mg/kg; assay type: functional; conditions: Mus musculus
[6] = Antileukemic activity against Murine P388 lymphocytic leukemia, body weight difference of the test animals compared to control group C animals at a dose of 6.25 mg/kg; assay type: functional, Mus musculus; how it was run: as §1
[7] = Antileukemic activity against Murine P388 lymphocytic leukemia, body weight difference of the test animals compared to control group C animals at a dose of 100 mg/kg; assay type: functional, Mus musculus; parameters: unit not given here; how it was run: as §1
[8] = Percent increase in life span of test animals compared to untreated tumor-bearing control group B animals at a dose of 25 mg/kg; assay type: functional; conditions: Mus musculus
[9] = Percent increase in life span of test animals compared to untreated tumor-bearing control group C animals at a dose of 50 mg/kg; assay type: functional; conditions: Mus musculus
P388 [10] = experiment: Log cell population relative to cell population at the beginning of treatment compared to control group C at a dose of 12.5 mg/kg; assay type: functional, Mus musculus
[11] = Antileukemic activity against Murine P388 lymphocytic leukemia, body weight difference of the test animals compared to control group B animals at a dose of 6.25 mg/kg; assay type: functional, Mus musculus; how it was run: as §1
[12] = Antileukemic activity against Murine P388 lymphocytic leukemia, body weight difference of the test animals compared to control group B animals at a dose of 50 mg/kg; assay type: functional, Mus musculus; parameters: unit not given here; how it was run: as §1
[13] = Antileukemic activity against Murine P388 lymphocytic leukemia, body weight difference of the test animals compared to control group C animals at a dose of 50 mg/kg; assay type: functional, Mus musculus; parameters: unit not given here; how it was run: as §1
P388 [14] = experiment: Percent increase in life span of test animals compared to untreated tumor-bearing control group B animals at a dose of 50 mg/kg; assay type: functional; conditions: Mus musculus
P388 [15] = experiment: Log cell population relative to cell population at the beginning of treatment compared to control group A at a dose of 25 mg/kg; assay type: functional, Mus musculus
P388 [16] = experiment: Log cell population relative to cell population at the beginning of treatment compared to control group A at a dose of 50 mg/kg; assay type: functional, Mus musculus
[17] = Antileukemic activity against Murine P388 lymphocytic leukemia, body weight difference of the test animals compared to control group A animals at a dose of 12.5 mg/kg; assay type: functional, Mus musculus; how it was run: as §1
[18] = Antileukemic activity against Murine P388 lymphocytic leukemia, body weight difference of the test animals compared to control group B animals at a dose of 12.5 mg/kg; assay type: functional, Mus musculus; parameters: unit not given here; how it was run: as §1
[19] = Toxicity day survivors expressed as number of animals that survived to day five/ number of test animals under control group B at a dose of 12.5 mg/kg; 6 survived out of 6; assay type: functional, Mus musculus
[20] = Toxicity day survivors expressed as number of animals that survived to day five/ number of test animals under control group A at a dose of 6.25 mg/kg; 6 survived out of 6; assay type: functional, Mus musculus
[21] = Antileukemic activity against Murine P388 lymphocytic leukemia, body weight difference of the test animals compared to control group A animals at a dose of 6.25 mg/kg; assay type: functional, Mus musculus; how it was run: as §1
[22] = Percent increase in life span of test animals compared to untreated tumor-bearing control group B animals at a dose of 100 mg/kg; assay type: functional; conditions: Mus musculus
[23] = Toxicity day survivors expressed as number of animals that survived to day five/ number of test animals under control group B at a dose of 50 mg/kg; 6 survived out of 6; assay type: functional, Mus musculus
[24] = Toxicity day survivors expressed as number of animals that survived to day five/ number of test animals under control group C at a dose of 100 mg/kg; 6 survived out of 6; assay type: functional, Mus musculus
P388 [25] = experiment: Log cell population relative to cell population at the beginning of treatment compared to control group A at a dose of 12.5 mg/kg; assay type: functional, Mus musculus
[26] = Antileukemic activity against Murine P388 lymphocytic leukemia, body weight difference of the test animals compared to control group C animals at a dose of 25 mg/kg; assay type: functional, Mus musculus; how it was run: as §1
P388 [27] = experiment: Log cell population relative to cell population at the beginning of treatment compared to control group B at a dose of 50 mg/kg; assay type: functional, Mus musculus
[28] = Toxicity day survivors expressed as number of animals that survived to day five/ number of test animals under control group C at a dose of 6.25 mg/kg; 6 survived out of 6; assay type: functional, Mus musculus
[29] = Toxicity day survivors expressed as number of animals that survived to day five/ number of test animals under control group A at a dose of 100 mg/kg; 6 survived out of 6; assay type: functional, Mus musculus
[30] = Log cell population relative to cell population at the beginning of treatment compared to control group A at a dose of 100 mg/kg; assay type: functional, Mus musculus
[31] = Percent increase in life span of test animals compared to untreated tumor-bearing control group B animals at a dose of 12.5 mg/kg; assay type: functional; conditions: Mus musculus
P388 [32] = experiment: Log cell population relative to cell population at the beginning of treatment compared to control group B at a dose of 6.25 mg/kg; assay type: functional, Mus musculus
P388 [33] = experiment: Log cell population relative to cell population at the beginning of treatment compared to control group B at a dose of 12.5 mg/kg; assay type: functional, Mus musculus
[34] = Percent increase in life span of test animals compared to untreated tumor-bearing control group C animals at a dose of 100 mg/kg; assay type: functional; conditions: Mus musculus
[35] = Percent increase in life span of test animals compared to untreated tumor-bearing control group A animals at a dose of 12.5 mg/kg; assay type: functional; conditions: Mus musculus
[36] = Antileukemic activity against Murine P388 lymphocytic leukemia, body weight difference of the test animals compared to control group B animals at a dose of 100 mg/kg; assay type: functional, Mus musculus; parameters: unit not given here; how it was run: as §1
[37] = Toxicity day survivors expressed as number of animals that survived to day five/ number of test animals under control group A at a dose of 25 mg/kg; 6 survived out of 6; assay type: functional, Mus musculus
[38] = Antileukemic activity against Murine P388 lymphocytic leukemia and toxicity day survivors expressed as number of animals that survived to day five/ number of test animals under control group B at a dose of 6.25 mg/kg; 6 survived out of 6; assay type: functional, Mus musculus
[39] = Antileukemic activity against Murine P388 lymphocytic leukemia, body weight difference of the test animals compared to control group A animals at a dose of 25 mg/kg; assay type: functional, Mus musculus; parameters: unit not given here; how it was run: as §1

Compound CC(C)NC(=O)OCc1c(COC(=O)NC(C)C)c(-c2ccc(Cl)c(Cl)c2)n2c1CCC2 has a TDS [1] of 6, a TDS [2] of 6 and a BWD [3] of -4.2. The KE (P388 [4]) was -0.55, the ILS at 50 mg/kg [5] was 97% and the BWD [6] was -1.1. For the same compound, the BWD [7] was -2.6, the ILS at 25 mg/kg [8] was 66% and the ILS at 50 mg/kg [9] was 96%. It also gave a KE (P388 [10]) of -0.07, a BWD [11] of -0.5 and a BWD [12] of -3.1. For the same compound, the BWD [13] was -1.8, the ILS at 50 mg/kg (P388 [14]) was 95% and the KE (P388 [15]) was 2.81. For the same compound, the KE (P388 [16]) was 4.35, the BWD [17] was -0.6 and the BWD [18] was -1.9. For the same compound, the TDS [19] was 6, the TDS [20] was 6 and the BWD [21] was 0. For the same compound, the ILS at 100 mg/kg [22] was -14%, the TDS [23] was 6 and the TDS [24] was 6. It also gave a KE (P388 [25]) of 1.4, a BWD [26] of -1.4 and a KE (P388 [27]) of 5.71. The TDS [28] was 6, the TDS [29] was 6 and the KE [30] was 0.8. For the same compound, the ILS at 12.5 mg/kg [31] was 45%, the KE (P388 [32]) was 0.69 and the KE (P388 [33]) was 1.08. For the same compound, the ILS at 100 mg/kg [34] was 123%, the ILS at 12.5 mg/kg [35] was 56% and the BWD [36] was -4.6. For the same compound, the TDS [37] was 6, the TDS [38] was 6 and the BWD [39] was -1.7.
